Test results as given in ChEMBL document CHEMBL2177078, “New positron emission tomography (PET) radioligand for imaging σ-1 receptors in living subjects” (J Med Chem, 2012).
The source made the active and inactive calls. The rule behind the calls is not given here.

How the values were obtained:
[1] = Displacement of [3H]di-o-tolylguanidine from Sigma2 receptor in rat liver homogenate; assay type: tissue-based
Method in brief: (§1)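 Competition binding of unlabeled ligand in rat brain or rat liver homogenates. S2R binding run in the presence of 300 nM 1 to mask S1R sites. Liver assays run on a 96-well platform.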

[2] = Displacement of [3H]di-o-tolylguanidine from Sigma2 receptor in rat brain homogenate; assay type: tissue-based; method in brief: as §1
[3] = biological target: T1, Sigma non-opioid intracellular receptor 1 (Rattus norvegicus, UniProt Q9R0C9); assay: Displacement of [3H](+)-pentazocine from Sigma1 receptor in rat brain homogenate; assay type: tissue-based
[4] = Binding affinity to acetylcholine esterase at 100 nM
[5] = Binding affinity to sodium channel site 2 at 100 nM
[6] = Binding affinity to calcium channel L type at 100 nM
[7] = Binding affinity to alpha bungarotoxin insensitive neuronal nicotinic receptor at 100 nM
[8] = Binding affinity to peripheral muscarinic receptor at 100 nM
[9] = biological target: T2, Muscarinic acetylcholine receptor M2 (Homo sapiens) (UniProt P08172); assay: Binding affinity to muscarinic M2 receptor at 100 nM
T2 sequence (whole entry): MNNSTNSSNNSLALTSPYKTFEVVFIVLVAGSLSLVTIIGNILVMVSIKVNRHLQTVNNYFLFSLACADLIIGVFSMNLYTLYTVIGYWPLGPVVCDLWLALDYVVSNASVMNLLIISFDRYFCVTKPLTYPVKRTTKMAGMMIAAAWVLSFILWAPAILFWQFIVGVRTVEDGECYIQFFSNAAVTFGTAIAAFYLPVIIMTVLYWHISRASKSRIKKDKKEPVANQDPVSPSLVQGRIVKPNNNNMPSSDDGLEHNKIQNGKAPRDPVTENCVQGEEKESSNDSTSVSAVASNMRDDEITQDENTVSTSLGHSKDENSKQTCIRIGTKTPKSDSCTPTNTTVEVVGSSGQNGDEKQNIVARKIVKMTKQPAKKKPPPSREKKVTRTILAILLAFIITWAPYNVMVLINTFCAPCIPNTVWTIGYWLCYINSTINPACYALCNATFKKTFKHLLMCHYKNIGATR

[10] = biological target: Histamine H2 receptor (Homo sapiens) (UniProt P25021); assay: Binding affinity to histamine H2 receptor at 100 nM
[11] = Binding affinity to alpha-2 adrenergic receptor at 100 nM
[12] = biological target: Sigma non-opioid intracellular receptor 1 (Homo sapiens) (UniProt Q99720); assay: Binding affinity to Sigma1 receptor overexpressed in CHO cells after 30 to 120 mins by gamma counting; assay type: cell-based; conditions: tested as the 18F-labelled form
Method in brief: (§2)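 CHO cells grown in Ham's F-12, seeded 2 × 10^5 per well, transfected 24 h later with 0.8 μg empty pcDNA (control) or 0.8 μg S1R (OPRS1) DNA; medium refreshed at 12 h. At 24 h post-transfection, exposed to [18F] tracer (2 μCi/well) for 30 and 120 min, triplicate wells. Washed twice with cold PBS, lysed in 1 N NaOH, gamma counted; normalized to Bradford protein.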

[13] = biological target: Sigma non-opioid intracellular receptor 1 (Homo sapiens) (UniProt Q99720); assay: Binding affinity to Sigma1 receptor overexpressed in CHO cells after 120 mins by gamma counting relative to control; assay type: cell-based; conditions: tested as the 18F-labelled form
Method in brief: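 CHO cells grown in Ham's F-12, 2 × 10^5 per well, transfected 24 h later with 0.8 μg empty pcDNA (control) or S1R (OPRS1) cDNA; medium refreshed at 12 h. At 24 h post-transfection, 2 μCi [18F] tracer per well; triplicates; 30 and 120 min uptake, two cold PBS washes, 1 N NaOH lysis, γ counting, normalized to Bradford protein.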

[14] = biological target: T1, Sigma non-opioid intracellular receptor 1; assay: Displacement of [3H](+)-pentazocine from Sigma1 receptor in rat liver homogenate; assay type: tissue-based
[15] = biological target: Sodium-dependent noradrenaline transporter (Homo sapiens) (UniProt P23975); assay: Binding affinity to norepinephrine transporter at 100 nM
Mus musculus [16] = species on record: Mus musculus; assay: Biodistribution in mouse corpus callosum at 200 uCi after 60 mins by autoradiography; assay type: ADME, organism-based; conditions: in vivo, 1 h
Method in brief: (§3)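 Mice injected iv with 200-250 μCi tracer; brains taken 60 min later after saline perfusion, snap frozen and cut as 12 μm sagittal sections. Sections air-dried 10 min, exposed to 18F-sensitive phosphor screens 12 h at 4 °C, then imaged; anatomy confirmed by Nissl staining. Blocking arm given BD1047 (1 mg/kg) 10 min before tracer.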

Cerebellum = assay: Biodistribution in mouse cerebellum at 200 uCi after 60 mins by autoradiography; assay type: ADME, organism-based; conditions: in vivo, 1 h; method in brief: as §3
Hippocampus = assay: Biodistribution in mouse hippocampus at 200 uCi after 60 mins by autoradiography; assay type: ADME, organism-based; conditions: in vivo, 1 h; method in brief: as §3
Cortex = assay: Biodistribution in mouse cortex at 200 uCi after 60 mins by autoradiography; assay type: ADME, organism-based; conditions: in vivo, 1 h; method in brief: as §3
Mus musculus [17] = species on record: Mus musculus; assay: Biodistribution in mouse brain facial nucleus at 200 uCi after 60 mins by autoradiography; assay type: ADME, organism-based; conditions: in vivo, 1 h; method in brief: as §3
Brain [18] = assay: Drug uptake in Balb C mouse brain at 630-690 uCi, iv after 60 mins by HPLC analysis; assay type: ADME, organism-based; conditions: in vivo, 1 h
Method in brief: (§4)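 Balb C mice (n=2 per time point) received 630-690 μCi tracer iv; brain and liver collected at 30 and 60 min. Tissue homogenized in 500 μL ice-cold acetonitrile, centrifuged 9,400 g for 4 min. Supernatants run on reversed-phase radio-HPLC; percent intact parent = parent peak area/total peak area × 100, decay corrected to dosing. Extraction efficiency checked by gamma counting.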

Liver [19] = assay: Drug uptake in Balb C mouse liver at 630-690 uCi, iv after 60 mins by HPLC analysis; assay type: ADME, organism-based; conditions: in vivo, 1 h; method in brief: as §4
Brain [20] = assay: Drug uptake in Balb C mouse brain at 630-690 uCi, iv after 30 mins by HPLC analysis; assay type: ADME, organism-based; conditions: in vivo, 0.5 h; method in brief: as §4
Liver [21] = assay: Drug uptake in Balb C mouse liver at 630-690 uCi, iv after 30 mins by HPLC analysis; assay type: ADME, organism-based; conditions: in vivo, 0.5 h; method in brief: as §4
Brain [22] = assay: Biodistribution in mouse brain at 200 uCi administered 10 mins post BD1047 treatment measured after 60 mins by autoradiography; assay type: ADME, organism-based; conditions: in vivo, 1 h; method in brief: as §3
Mus musculus [23] = species on record: Mus musculus; assay: Biodistribution in mouse midbrain at 200 uCi after 60 mins by autoradiography; assay type: ADME, organism-based; conditions: in vivo, 1 h; method in brief: as §3
Brain [24] = assay: Biodistribution in mouse brain assessed as reduction in compound uptake at 95-125 uCi, iv administered 10 mins post BD1047 treatment measured after 60 mins by PET imaging; assay type: ADME, organism-based; conditions: in vivo, 1 h
Method in brief: (§5)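 Normal Balb C mice (20-30 g) under isoflurane (3% induction, 1-3% maintenance). […] Dynamic list-mode microPET acquisition started just before injection and ran 60 min; images reconstructed by 2D OSEM, whole-brain time-activity curves.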

Brain [25] = assay: Biodistribution in mouse brain assessed as reduction in compound uptake at 95-125 uCi, iv administered 10 mins post FTC-146 treatment measured after 60 mins by PET imaging; assay type: ADME, organism-based; conditions: in vivo, 1 h
Method in brief: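 Normal Balb C mice (20-30 g) under isoflurane (3% induction, 1-3% maintenance). […] Dynamic microPET list-mode acquisition for 60 min, OSEM reconstruction. Whole-brain uptake from time-activity curves, reduction read at 60 min.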

CHO [26] = assay: Cellular uptake in CHO cells after 30 to 120 mins by gamma counting; assay type: ADME, cell-based, Cricetulus griseus; conditions: chinese hamster; method in brief: as §2
Brain [27] = assay: Biodistribution in mouse brain at 95-125 uCi, iv by PET imaging; assay type: ADME, organism-based; conditions: in vivo; method in brief: as §5
Brain [28] = assay: Biodistribution in mouse brain assessed as reduction in compound uptake at 95-125 uCi, iv administered 10 mins post haloperidol treatment measured after 60 mins by PET imaging; assay type: ADME, organism-based; conditions: in vivo, 1 h; method in brief: as §5
CHO [29] = assay: Cellular uptake in CHO cells after 30 to 120 mins by liquid scintillation counting; assay type: ADME, cell-based, Cricetulus griseus; conditions: chinese hamster
Method in brief: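 Uptake in CHO cells in Ham's F-12, empty-pcDNA or S1R-transfected (0.8 μg DNA, 2 × 10^5 cells/well). [18F]13 at 2 μCi per well or [3H]1, 30 and 120 min, triplicate. Cells washed with cold PBS and lysed in 1 N NaOH. Counted by gamma counter (18F) or liquid scintillation (3H), normalized to Bradford protein.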

Sigma non-opioid intracellular receptor 1 (Homo sapiens), sequence (Q99720 whole entry): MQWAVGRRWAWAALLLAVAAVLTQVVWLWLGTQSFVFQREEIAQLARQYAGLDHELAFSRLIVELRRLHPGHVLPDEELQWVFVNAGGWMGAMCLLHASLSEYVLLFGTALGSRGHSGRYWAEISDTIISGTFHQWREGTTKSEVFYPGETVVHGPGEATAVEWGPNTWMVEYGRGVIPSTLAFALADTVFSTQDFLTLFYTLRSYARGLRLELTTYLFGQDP
T1 sequence (Q9R0C9 whole entry): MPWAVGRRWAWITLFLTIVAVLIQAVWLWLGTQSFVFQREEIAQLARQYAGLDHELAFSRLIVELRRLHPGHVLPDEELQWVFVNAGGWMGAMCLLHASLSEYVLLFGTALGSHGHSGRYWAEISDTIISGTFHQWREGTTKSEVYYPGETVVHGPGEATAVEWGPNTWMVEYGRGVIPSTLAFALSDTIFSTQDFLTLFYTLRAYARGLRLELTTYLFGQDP
Sodium-dependent noradrenaline transporter (Homo sapiens), sequence (P23975 whole entry): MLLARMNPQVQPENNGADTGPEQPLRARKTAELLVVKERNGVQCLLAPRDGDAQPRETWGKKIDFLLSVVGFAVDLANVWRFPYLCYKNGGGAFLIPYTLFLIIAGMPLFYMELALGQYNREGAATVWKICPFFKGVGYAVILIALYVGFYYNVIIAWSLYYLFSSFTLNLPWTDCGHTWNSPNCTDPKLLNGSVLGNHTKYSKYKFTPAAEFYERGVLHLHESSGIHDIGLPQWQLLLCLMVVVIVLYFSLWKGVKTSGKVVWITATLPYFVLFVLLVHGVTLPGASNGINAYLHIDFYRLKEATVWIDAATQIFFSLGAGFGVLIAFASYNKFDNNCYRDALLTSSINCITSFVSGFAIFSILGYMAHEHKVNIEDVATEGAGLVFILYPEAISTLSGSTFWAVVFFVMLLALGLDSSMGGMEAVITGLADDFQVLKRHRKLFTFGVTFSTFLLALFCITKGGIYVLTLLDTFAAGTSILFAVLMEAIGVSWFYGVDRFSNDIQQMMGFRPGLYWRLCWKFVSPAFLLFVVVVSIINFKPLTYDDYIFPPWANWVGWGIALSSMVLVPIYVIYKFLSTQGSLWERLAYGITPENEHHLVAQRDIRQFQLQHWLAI
Histamine H2 receptor (Homo sapiens), sequence (P25021 whole entry): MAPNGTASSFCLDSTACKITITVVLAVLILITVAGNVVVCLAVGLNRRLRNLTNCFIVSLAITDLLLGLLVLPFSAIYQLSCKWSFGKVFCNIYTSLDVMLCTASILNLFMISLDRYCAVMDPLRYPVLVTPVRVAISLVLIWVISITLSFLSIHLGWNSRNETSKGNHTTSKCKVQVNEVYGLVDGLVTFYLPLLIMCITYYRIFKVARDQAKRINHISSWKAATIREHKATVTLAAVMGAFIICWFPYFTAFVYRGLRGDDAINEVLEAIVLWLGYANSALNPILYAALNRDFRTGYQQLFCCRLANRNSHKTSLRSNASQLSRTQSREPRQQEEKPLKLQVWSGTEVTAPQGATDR

Which Ki [1] does the source give for `CCCc1ccc2c(c1)sc(=O)n2CCN1CCCCCC1` here?
The Ki was 247 nM.

What about the Ki [2] of the same compound?
Its Ki is 627 nM.

What about the Ki [3] of the same compound?
Its Ki is 1.7 nM.

Which results are given for `O=c1sc2cc(CCCF)ccc2n1CCN1CCCCCC1`?
Activity [4]: < 50%; Activity [5]: < 50%; Activity [6]: < 50%; Activity [7]: < 50%; Activity [8]: < 50%; Activity [9]: < 50%; Activity [10]: < 50%; Activity [11]: < 50%; Activity [12]: Active; fold change (FC) [13]: 4; Ki [1]: 467 nM; Ki [14]: 0.96 nM; Activity [15]: < 50%

For `O=c1sc2cc(CCC[18F])ccc2n1CCN1CCCCCC1`, which Drug uptake (Mus musculus [16]) is on record?
Its Drug uptake is “Not Active”.

What about the Drug uptake (Cerebellum) of the same compound?
The Drug uptake was “Active”.

And the Drug uptake (Hippocampus)?
The Drug uptake was “Active”.

And the Drug uptake (Cortex)?
Its Drug uptake is “Active”.

And the Drug uptake (Mus musculus [17])?
The Drug uptake was “Active”.

What about the Drug uptake (Brain [18]) of the same compound?
Its Drug uptake is 100%.

What about the Drug uptake (Liver [19]) of the same compound?
The Drug uptake was 27%.

What about the Drug uptake (Brain [20]) of the same compound?
The Drug uptake was 100%.

And the Drug uptake (Liver [21])?
The Drug uptake was 34%.

What about the Drug uptake (Brain [22]) of the same compound?
The Drug uptake was “Not Active”.

And the Drug uptake (Mus musculus [23])?
The Drug uptake was “Active”.

What about the Drug uptake (Brain [24]) of the same compound?
Its Drug uptake is 81%.

And the Drug uptake (Brain [25])?
Its Drug uptake is 82%.

And the Drug uptake (CHO [26])?
Its Drug uptake is “Active”.

What about the Drug uptake (Brain [27]) of the same compound?
The Drug uptake was “Active”.

And the Drug uptake (Brain [28])?
The Drug uptake was 80%.

Which Drug uptake (CHO [29]) does the source give for `[3H]c1cc2c(c([3H])c1O)[C@@]1(C)CCN(CC=C(C)C)[C@@H](C2)[C@H]1C` here?
The Drug uptake was “Active”.
